Laboratory results from ChEMBL document CHEMBL4325889, “Natural products hybrids: 3,5,4'-Trimethoxystilbene-5,6,7-trimethoxyflavone chimeric analogs as potential cytotoxic agents against diverse human cancer cells” (Eur J Med Chem, 2019).

What was measured:
Type in all cases: functional
DU-145 = assay: Growth inhibition of human DU145 cells at 10 uM after 48 hrs by SRB assay relative to control; conditions: DU-145, 48 h, read-out: GI
Outline: (§1)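 Screened at the National Cancer Institute by the standard NCI protocol using the sulforhodamine B assay, which measures cellular protein. Single dose of 10 µM. Result is percent growth inhibition; values above 100% mean cell number fell below the initial population. Values are the average of duplicates.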

UACC-257 = assay: Growth inhibition of human UACC257 cells at 10 uM after 48 hrs by SRB assay relative to control; conditions: UACC-257, 48 h, read-out: GI
Outline: (§2)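 NCI screen against its human cancer cell line panel by the standard NCI protocol, SRB protein stain. Single dose of 10 μM. Percent growth inhibition versus control; values above 100% mean the cell population fell below the starting number. Each value is the mean of duplicates.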

HCT-116 = assay: Growth inhibition of human HCT116 cells at 10 uM after 48 hrs by SRB assay relative to control; conditions: HCT-116, 48 h, read-out: GI; outline: as §1
HOP-92 = assay: Growth inhibition of human HOP92 cells at 10 uM after 48 hrs by SRB assay relative to control; conditions: HOP-92, 48 h, read-out: GI; outline: as §1
HL-60(TB) = assay: Growth inhibition of human HL-60(TB) cells at 10 uM after 48 hrs by SRB assay relative to control; conditions: HL-60, 48 h, read-out: GI
Outline: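 Run at NCI under its standard single-dose protocol against a leukemia cell panel. Cells were exposed to 10 µM; growth was read by sulforhodamine B staining of cellular protein and expressed as % growth inhibition versus untreated control. Values above 100% mean the cell population fell below the starting count (cytocidal). Each value is the average of duplicates.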

SF-539 = assay: Growth inhibition of human SF539 cells at 10 uM after 48 hrs by SRB assay relative to control; conditions: SF-539, 48 h, read-out: GI; outline: as §1
NCI-H23 = assay: Growth inhibition of human NCI-H23 cells at 10 uM after 48 hrs by SRB assay relative to control; conditions: NCI-H23, 48 h, read-out: GI; outline: as §1
CCRF-CEM = assay: Growth inhibition of human CCRF-CEM cells at 10 uM after 48 hrs by SRB assay relative to control; conditions: read-out: GI; outline: as §1
MDA-MB-468 = assay: Growth inhibition of human MDA-MB-468 cells at 10 uM after 48 hrs by SRB assay relative to control; conditions: MDA-MB-468, 48 h, read-out: GI; outline: as §1
A549 = assay: Growth inhibition of human A549 cells at 10 uM after 48 hrs by SRB assay relative to control; conditions: A549, 48 h, read-out: GI; outline: as §1
MCF7 = assay: Growth inhibition of human MCF7 cells at 10 uM after 48 hrs by SRB assay relative to control; conditions: MCF7, 48 h, read-out: GI; outline: as §1
NCI-H226 = assay: Growth inhibition of human NCI-H226 cells at 10 uM after 48 hrs by SRB assay relative to control; conditions: NCI-H226, 48 h, read-out: GI; outline: as §1
Malme-3M = assay: Growth inhibition of human MALME-3M cells at 10 uM after 48 hrs by SRB assay relative to control; conditions: read-out: GI; outline: as §1
RXF 393 = assay: Growth inhibition of human RXF393 cells at 10 uM after 48 hrs by SRB assay relative to control; conditions: RXF 393, 48 h, read-out: GI; outline: as §1
IGROV-1 = assay: Growth inhibition of human IGROV1 cells at 10 uM after 48 hrs by SRB assay relative to control; conditions: IGROV-1, 48 h, read-out: GI; outline: as §1
NCI/ADR-RES = assay: Growth inhibition of human NCI/ADR-RES cells at 10 uM after 48 hrs by SRB assay relative to control; conditions: read-out: GI; outline: as §1
786-0 = assay: Growth inhibition of human 786-0 cells at 10 uM after 48 hrs by SRB assay relative to control; conditions: 786-0, 48 h, read-out: GI; outline: as §1
SR = assay: Growth inhibition of human SR cells at 10 uM after 48 hrs by SRB assay relative to control; conditions: read-out: GI; outline: as §2
SF-295 = assay: Growth inhibition of human SF295 cells at 10 uM after 48 hrs by SRB assay relative to control; conditions: SF-295, 48 h, read-out: GI; outline: as §1
HCT-15 = assay: Growth inhibition of human HCT15 cells at 10 uM after 48 hrs by SRB assay relative to control; conditions: HCT-15, 48 h, read-out: GI; outline: as §1
HCC 2998 = assay: Growth inhibition of human HCC2998 cells at 10 uM after 48 hrs by SRB assay relative to control; conditions: HCC 2998, 48 h, read-out: GI; outline: as §1
TK-10 = assay: Growth inhibition of human TK10 cells at 10 uM after 48 hrs by SRB assay relative to control; conditions: TK-10, 48 h, read-out: GI; outline: as §2
Hs-578T = assay: Growth inhibition of human Hs 578T cells at 10 uM after 48 hrs by SRB assay relative to control; conditions: read-out: GI; outline: as §1
COLO 205 = assay: Growth inhibition of human COLO205 cells at 10 uM after 48 hrs by SRB assay relative to control; conditions: COLO 205, 48 h, read-out: GI; outline: as §1
U-251 = assay: Growth inhibition of human U251 cells at 10 uM after 48 hrs by SRB assay relative to control; conditions: U-251, 48 h, read-out: GI; outline: as §2
LOX IMVI = assay: Growth inhibition of human LOXIMVI cells at 10 uM after 48 hrs by SRB assay relative to control; conditions: read-out: GI; outline: as §1
SNB-75 = assay: Growth inhibition of human SNB75 cells at 10 uM after 48 hrs by SRB assay relative to control; conditions: SNB-75, 48 h, read-out: GI; outline: as §2
SK-MEL-28 = assay: Growth inhibition of human SK-MEL-28 cells at 10 uM after 48 hrs by SRB assay relative to control; conditions: SK-MEL-28, 48 h, read-out: GI; outline: as §1
SK-MEL-5 = assay: Growth inhibition of human SK-MEL-5 cells at 10 uM after 48 hrs by SRB assay relative to control; conditions: SK-MEL-5, 48 h, read-out: GI; outline: as §1
NCI-H322M = assay: Growth inhibition of human NCI-H322M cells at 10 uM after 48 hrs by SRB assay relative to control; conditions: read-out: GI; outline: as §1
SN12C = assay: Growth inhibition of human SN12C cells at 10 uM after 48 hrs by SRB assay relative to control; conditions: read-out: GI; outline: as §1
K562 = assay: Growth inhibition of human K562 cells at 10 uM after 48 hrs by SRB assay relative to control; conditions: K562, 48 h, read-out: GI; outline: as §1
RPMI-8226 = assay: Growth inhibition of human RPMI8226 cells at 10 uM after 48 hrs by SRB assay relative to control; conditions: RPMI-8226, 48 h, read-out: GI; outline: as §1
SK-MEL-2 = assay: Growth inhibition of human SK-MEL-2 cells at 10 uM after 48 hrs by SRB assay relative to control; conditions: SK-MEL-2, 48 h, read-out: GI; outline: as §1

Structure (SMILES): COc1ccc(C(=O)Nc2cccc(-c3cc(=O)c4c(OC)c(OC)c(OC)cc4o3)c2)cc1
- inhibition of growth at 10 µM (DU-145): 43.5%
- inhibition of growth at 10 µM (UACC-257): -4.69%
- inhibition of growth at 10 µM (HCT-116): 52.2%
- inhibition of growth at 10 µM (HOP-92): 93.3%
- inhibition of growth at 10 µM (HL-60(TB)): 55.2%
- inhibition of growth at 10 µM (SF-539): 33.7%
- inhibition of growth at 10 µM (NCI-H23): 42.5%
- inhibition of growth at 10 µM (CCRF-CEM): 72.5%
- inhibition of growth at 10 µM (MDA-MB-468): 24.8%
- inhibition of growth at 10 µM (A549): 35.3%
- inhibition of growth at 10 µM (MCF7): 33.5%
- inhibition of growth at 10 µM (NCI-H226): 30.1%
- inhibition of growth at 10 µM (Malme-3M): 46.6%
- inhibition of growth at 10 µM (RXF 393): 46.4%
- inhibition of growth at 10 µM (IGROV-1): 46.1%
- inhibition of growth at 10 µM (NCI/ADR-RES): 39.8%
- inhibition of growth at 10 µM (786-0): 45%
- inhibition of growth at 10 µM (SR): 71.4%
- inhibition of growth at 10 µM (SF-295): 40.4%
- inhibition of growth at 10 µM (HCT-15): 54.8%
- inhibition of growth at 10 µM (HCC 2998): 29.7%
- inhibition of growth at 10 µM (TK-10): 23.3%
- inhibition of growth at 10 µM (Hs-578T): 57.1%
- inhibition of growth at 10 µM (COLO 205): 26.9%
- inhibition of growth at 10 µM (U-251): 27.7%
- inhibition of growth at 10 µM (LOX IMVI): 58.1%
- inhibition of growth at 10 µM (SNB-75): 32.4%
- inhibition of growth at 10 µM (SK-MEL-28): 31%
- inhibition of growth at 10 µM (SK-MEL-5): 49.8%
- inhibition of growth at 10 µM (NCI-H322M): 44.9%
- inhibition of growth at 10 µM (SN12C): 50%
- inhibition of growth at 10 µM (K562): 79.4%
- inhibition of growth at 10 µM (RPMI-8226): 81.2%
- inhibition of growth at 10 µM (SK-MEL-2): 38.7%

Structure (SMILES): COc1cc2oc(-c3cccc(NC(=O)c4ccccc4)c3)cc(=O)c2c(OC)c1OC
- inhibition of growth at 10 µM (DU-145): 14.5%
- inhibition of growth at 10 µM (UACC-257): 0.33%
- inhibition of growth at 10 µM (HCT-116): 32.3%
- inhibition of growth at 10 µM (HOP-92): 52.4%
- inhibition of growth at 10 µM (HL-60(TB)): 39.5%
- inhibition of growth at 10 µM (SF-539): 32.2%
- inhibition of growth at 10 µM (NCI-H23): 27.1%
- inhibition of growth at 10 µM (CCRF-CEM): 54.3%
- inhibition of growth at 10 µM (MDA-MB-468): 15.8%
- inhibition of growth at 10 µM (A549): 31.1%
- inhibition of growth at 10 µM (MCF7): 22.7%
- inhibition of growth at 10 µM (NCI-H226): 18.6%
- inhibition of growth at 10 µM (Malme-3M): 13.2%
- inhibition of growth at 10 µM (RXF 393): 25.6%
- inhibition of growth at 10 µM (IGROV-1): 21.6%
- inhibition of growth at 10 µM (NCI/ADR-RES): 25.5%
- inhibition of growth at 10 µM (786-0): 21.9%
- inhibition of growth at 10 µM (SR): 68.4%
- inhibition of growth at 10 µM (SF-295): 22.2%
- inhibition of growth at 10 µM (HCT-15): 34.8%
- inhibition of growth at 10 µM (HCC 2998): 12.2%
- inhibition of growth at 10 µM (TK-10): 8.72%
- inhibition of growth at 10 µM (Hs-578T): 2.76%
- inhibition of growth at 10 µM (COLO 205): 15.6%
- inhibition of growth at 10 µM (U-251): 16.3%
- inhibition of growth at 10 µM (LOX IMVI): 38.3%
- inhibition of growth at 10 µM (SNB-75): 22.6%
- inhibition of growth at 10 µM (SK-MEL-28): 26.8%
- inhibition of growth at 10 µM (SK-MEL-5): 36.8%
- inhibition of growth at 10 µM (NCI-H322M): 16.2%
- inhibition of growth at 10 µM (SN12C): 23.8%
- inhibition of growth at 10 µM (K562): 56.9%
- inhibition of growth at 10 µM (RPMI-8226): 73.4%
- inhibition of growth at 10 µM (SK-MEL-2): 23.2%
